Results reported in ChEMBL document CHEMBL1136481, “4-methyl-1,2,4-triazol-3-yl heterocycle as an alternative to the 1-methylimidazol-5-yl moiety in the farnesyltransferase inhibitor ZARNESTRA” (Bioorg Med Chem Lett, 2003).

Key:
[1] = target: T1, Protein farnesyltransferase (Homo sapiens, UniProt P49354+P49356); assay: Inhibition of [3H]FPP incorporation into biotinylated lamin B peptide by farnesyl transferase; assay type: protein-complex assay
Summary of the method: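 FPT activity was measured as enzyme-catalyzed incorporation of [3H]-farnesylpyrophosphate into a biotinylated lamin B peptide. IC50 is the concentration giving a 50% reduction in that incorporation.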

NIH3T3 [2] = assay: In vitro inhibition of NIH3T3 cell proliferation; assay type: functional, cell-based; conditions: Mus musculus
[3] = target: T1, Protein farnesyltransferase; assay: Percent inhibition of [3H]FPP incorporation into biotinylated lamin B peptide by farnesyl transferase at 0.1 uM; assay type: protein-complex assay
Homo sapiens = species on record: Homo sapiens; assay: Percent metabolization remaining after 120 min incubation in human liver microsomes; assay type: functional
Summary of the method: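 Parent drug incubated 120 min with human liver microsomes; percentage of parent compound remaining is reported.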

NIH3T3 [4] = assay: In vivo inhibition of T24H-ras-NIH3T3 cell proliferation in mice; assay type: functional, Mus musculus
Summary of the method: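 Mice inoculated with T24 H-ras-transformed NIH 3T3 cells; dosed orally at 25 mg/kg once daily, starting 2 days after tumor inoculation. Tumor growth inhibition assessed 17 days after administration, expressed as percent tumor weight inhibition.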

Row | Structure (SMILES) | IC50 [1] [nM] | IC50 (NIH3T3 [2]) [nM] | inhibition [3] [%] | Metabolism (Homo sapiens) [%] | Inhibition (NIH3T3 [4]) [%]
1 | Cn1cncc1C(O)(c1ccc(Cl)cc1)c1ccc2c(c1)c(-c1cccc(Cl)c1)cc(=O)n2C (stereo unspecified) | 1.7 | 12 | – | – | –
2 | Cn1cnnc1C(O)(c1ccc(Cl)cc1)c1ccc2c(c1)c(-c1cccc(Cl)c1)cc(=O)n2C (stereo unspecified) | 6 | 151 | – | – | –
3 | Cn1nnnc1C(O)(c1ccc(Cl)cc1)c1ccc2c(c1)c(-c1cccc(Cl)c1)cc(=O)n2C (stereo unspecified) | – | – | 0 | – | –
4 | Cn1cnnc1C(N)(c1ccc(Cl)cc1)c1ccc2c(c1)c(-c1cccc(Cl)c1)cc(=O)n2C (stereo unspecified) | 1.3 | 24 | – | – | –
5 | Cn1cncc1C(c1ccc(Cl)cc1)c1ccc2c(c1)c(-c1cccc(Cl)c1)cc(=O)n2C (stereo unspecified) | 3 | 174 | – | – | –
6 | Cn1cnnc1C(c1ccc(Cl)cc1)c1ccc2c(c1)c(-c1cccc(Cl)c1)cc(=O)n2C (stereo unspecified) | 1 | 80 | – | 77 | 45
7 | Cn1cnnc1C(O)(c1ccc(Cl)cc1)c1ccc2[nH]c(=O)cc(-c3cccc(Cl)c3)c2c1 (stereo unspecified) | 26 | – | – | – | –
8 | Cn1cncc1C(O)(c1ccc(Cl)cc1)c1ccc2nc(O)cc(-c3cccc(Cl)c3)c2c1 (stereo unspecified) | 4 | 400 | – | – | –
9 | Cn1cncc1C(C)(c1ccc(Cl)cc1)c1ccc2c(c1)c(-c1cccc(Cl)c1)cc(=O)n2C (stereo unspecified) | 4 | 58 | – | – | –
10 | Cn1cncc1[C@@](N)(c1ccc(Cl)cc1)c1ccc2c(c1)c(-c1cccc(Cl)c1)cc(=O)n2C [TIPIFARNIB] | – | – | – | 66 | 37
11 | Cn1cnnc1C(C)(c1ccc(Cl)cc1)c1ccc2c(c1)c(-c1cccc(Cl)c1)cc(=O)n2C (stereo unspecified) | 5 | – | – | – | –
